In the library only some 1.3% were active in any assay of this set; here they are far more common.
NR2E3 ag-1: NR2E3 agonists in two-hybrid cells, primary screen, cell-based, luminescence, CHO-S, Gal4-NCOR/VP16-NR2E3 | inhibition of corepressor binding, % at 3.98 µM | Photoreceptor-specific nuclear receptor (Homo sapiens), Q9Y5X4 | 360,000 compounds, 0.35% hits | luciferase;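 active means inhibition above the mean of all tested compounds plus 3 SD, cut at about 70% in these data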;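 further: 0% = DMSO with NR2E3 transfected cells and 100% = cells lacking NR2E3 construct; higher means lower luciferase signal from less NR2E3 corepressor binding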
NR2E3 ag-2: inhibitors of NR2E3-RetCOR corepressor binding, primary screen, NR2E3 agonist project, biochemical, TR-FRET, GST-NR2E3, biotin-RetCOR | inhibition of corepressor binding, % at 4.78 µM | AID 2300, 2010 | 320,000 compounds, 0.12% hits | 1536-well;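 active means percent inhibition above the cutoff of mean plus 3 SD of all tested compounds, set per screening campaign, cut at about 20% in these data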;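 further: 0% = DMSO wells and 100% = biotin wells as full block of FRET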
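Format: 1536-well format; test system: GST-NR2E3 and biotin-RetCOR proteins; read-out basis: percent inhibition of TR-FRET ratio; timing: 5 h incubation at 4 °C; detection: time-resolved FRET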
PP1 counter: PP1-alpha phosphatase inhibitors, primary screen, counter-screen for PP5 inhibitor project, biochemical, fluorescence, OMFP substrate, single point | purified PP1alpha | inhibition, % at 6.7 µM | 320,000 compounds, 0.9% hits | AID 2235, 2010;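 active means inhibition above the mean inhibition of all tested compounds plus 3 SD, computed separately for each screening campaign, cut at about 15% in these data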
Target sequence (P62136 whole entry, looked up): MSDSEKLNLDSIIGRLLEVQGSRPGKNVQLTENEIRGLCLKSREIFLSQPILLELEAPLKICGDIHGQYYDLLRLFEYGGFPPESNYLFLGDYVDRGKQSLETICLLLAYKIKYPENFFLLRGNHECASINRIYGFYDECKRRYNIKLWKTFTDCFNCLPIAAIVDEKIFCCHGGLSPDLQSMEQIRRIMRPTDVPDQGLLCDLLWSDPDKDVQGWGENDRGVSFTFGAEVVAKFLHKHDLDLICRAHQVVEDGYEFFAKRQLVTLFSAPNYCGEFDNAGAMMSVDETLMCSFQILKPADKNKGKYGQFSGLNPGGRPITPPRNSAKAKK
PP5 inh: PP5 phosphatase inhibitors, primary screen, biochemical, fluorescence | Serine/threonine-protein phosphatase 5 (Homo sapiens), P53041 | purified PP5c, OMFP substrate fluorescence | inhibition, % at 6.7 µM | 320,000 compounds, 0.18% hits;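 active means inhibition above the campaign's mean inhibition across all tested compounds plus 3 SD, cut at about 9.5% in these data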;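 further: 0% = DMSO only and 100% = 100 µM cantharidin control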
NR2E3 ag confirm: NR2E3 agonist confirmation in cells, cell-based, luminescence, CHO-S two-hybrid. shares compounds with NR2E3 ag-1. CHO-S mammalian two-hybrid NR2E3-NCOR, luciferase luminescence. inhibition, % at 3.98 µM. 2,300 compounds, 51% hits. AID 624378, 2012;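 active means average inhibition above a cutoff equal to the mean inhibition of all tested compounds plus one SD, cut at about 70% in these data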;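 further: 0% = DMSO in NR2E3 cells and 100% = DMSO in cells lacking NR2E3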
GAL4-VP16 luc: GAL4-VP16 reporter modulators, confirmation, counter-screen for NR2E3 agonist project, cell-based, luminescence, CHO-S, high throughput; CHO-S GAL4-VP16 luciferase reporter; inhibition, % at 3.98 µM; AID 624379, 2012; shares compounds with NR2E3 ag-1; 2,300 compounds, 29% hits;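 active means mean inhibition above a cutoff equal to the average over all tested compounds plus one standard deviation, cut at about 70% in these data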;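 further: luciferase from a UAS reporter driven by GAL4-VP16 transactivation; 0% = DMSO with VP16-transfected cells and 100% = DMSO with cells lacking VP16; higher means less reporter light so more repression of VP16 activity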
The depositor's hits bear a star.

For COCCN1C(=O)COc2ccccc2C1C(=O)Nc1c(C)cccc1C (centres undefined) the results were NR2E3 ag-1 -26.0.
For CC[C@@H](C(=O)[C@@H](C)[C@@H](O)[C@H](C)[C@@H]1O[C@@H]([C@@H](CC)C(=O)O)CC[C@@H]1C)[C@H]1O[C@]2(C=C[C@@H](O)[C@]3(CC[C@@](C)([C@H]4CC[C@](O)(CC)[C@H](C)O4)O3)O2)[C@H](C)C[C@@H]1C the results were NR2E3 ag-1 102.3*, NR2E3 ag confirm 99.8* and GAL4-VP16 luc 84.0*.
COc1ccc(C(=O)c2sc(Nc3ccccc3)nc2N)cc1 was read as NR2E3 ag-1 -4.3.
`CC(C)(C)c1ccc(-n2ncc3c2CCCC3NC(=O)CN2CCOC2=O)cc1` (centres undefined) gave NR2E3 ag-1 49.8, NR2E3 ag-2 0.1, PP1 counter -2.6, PP5 inh 1.4, NR2E3 ag confirm 35.2 and GAL4-VP16 luc 35.3.
Screening CN(C)C(=S)N=c1ssc(=S)n1Cc1cccnc1 returned NR2E3 ag-1 85.6*, NR2E3 ag confirm -24.4 and GAL4-VP16 luc -24.1.
Cc1c(C(=O)NCc2ccc(C(C)C)cc2)sc(=O)n1Cc1ccc(S(=O)(=O)N(C)C)cc1 was read as NR2E3 ag-1 73.8*, NR2E3 ag confirm 87.3* and GAL4-VP16 luc 80.4*.
Screening Cc1onc(-c2c(Cl)cccc2Cl)c1C(N)=S returned NR2E3 ag-1 -15.1, NR2E3 ag-2 3.2, PP1 counter -0.9 and PP5 inh 4.0.
O=C(Nc1ccc(OC(F)F)cc1)Nc1cccc(C(F)(F)F)c1 was read as NR2E3 ag-1 56.7, NR2E3 ag-2 -0.2, PP1 counter 3.3, PP5 inh 9.2, NR2E3 ag confirm 24.2 and GAL4-VP16 luc 31.1.
Screening CC[C@]12c3[nH]c4cc(-c5ccco5)ccc4c3CCN1C(=O)[C@@H](CC(=O)NC(C)(C)C)C[C@@H]2C(=O)N1CCN(C(=O)C2CC2)CC1 returned NR2E3 ag-1 -56.1.
O=C(c1cc(COc2cccc3cnccc23)on1)N1CCC(c2ccccc2Cl)C1 (centres undefined) was read as NR2E3 ag-1 95.2*, NR2E3 ag-2 -1.4, PP1 counter 12.2, PP5 inh 1.7, NR2E3 ag confirm 78.0* and GAL4-VP16 luc 67.9.
`O=C1NC[C@H](CCCCN2C[C@H](Cc3ccc(O)cc3)N(CC3CCCCC3)C(=O)C2=O)N(CCc2ccc(O)cc2)C1=O` gave NR2E3 ag-1 -2.2.
For O=C(Nc1ccc(Cl)c(Cl)c1)c1cccc(S(=O)(=O)NCc2cccnc2)c1 the results were NR2E3 ag-1 55.4, NR2E3 ag-2 -2.4, PP1 counter 6.1, PP5 inh 1.4, NR2E3 ag confirm 84.3* and GAL4-VP16 luc 71.5*.
`CCC(=O)Nc1cc2nn(-c3ccc(C)cc3)nc2cc1C` gave NR2E3 ag-1 48.7, NR2E3 ag-2 2.1, PP1 counter -0.4, PP5 inh 0.8, NR2E3 ag confirm -23.4 and GAL4-VP16 luc -99.2.
Screening Cc1cc(C)c(CN2CCN(C(=O)Cn3cnc4c(OCc5ccccc5)ncnc43)CC2)c(C)c1 returned NR2E3 ag-1 71.4*, NR2E3 ag confirm 66.9 and GAL4-VP16 luc 56.5.
CCc1cc(-c2nnn(CCC3COCCO3)c2CC)ccc1-c1cn(Cc2ccccc2)nn1 (centres undefined) was read as NR2E3 ag-1 75.8*, NR2E3 ag confirm 75.6* and GAL4-VP16 luc 66.4.
Nc1ccn([C@@H]2O[C@H](C(=O)N[C@H]3c4ccccc4C[C@H]3O)[C@@H](O)[C@H]2O)c(=O)n1 was read as NR2E3 ag-1 11.7.
For Clc1ccc(NCc2ccsc2)cc1 the results were NR2E3 ag-2 1.9, PP1 counter -0.8 and PP5 inh 1.0.
`Cc1cccc(C)c1OCc1cc(C(=O)N2CCC(c3ccncc3)CC2)no1` gave NR2E3 ag-1 86.5*, NR2E3 ag-2 0.2, PP1 counter 1.3, PP5 inh -1.5, NR2E3 ag confirm 88.2* and GAL4-VP16 luc 52.9.
Screening Cc1ccc(NC2CCCN(C(=O)c3ccc4[nH]ccc4c3)C2)cc1C (centres undefined) returned NR2E3 ag-1 -17.4, NR2E3 ag-2 1.5, PP1 counter -3.6 and PP5 inh 3.0.
For CCOc1ccccc1-n1c(SCC(=O)Nc2ccccc2C(=O)O)nc2ccccc2c1=O the results were NR2E3 ag-1 49.9, NR2E3 ag-2 2.9, PP1 counter 0.7, PP5 inh 0.5, NR2E3 ag confirm 48.0 and GAL4-VP16 luc 15.4.
For COc1ccccc1-n1c(=O)c(C#N)c(-c2ccc([N+](=O)[O-])cc2)c2cc(C(=O)c3cc(F)ccc3O)cnc21 the results were NR2E3 ag-1 -8.5, NR2E3 ag-2 3.6, PP1 counter -0.1 and PP5 inh 5.3.
For Cc1cccc(-c2oc3ccc(-c4ccc5c(c4)OCO5)cc3c2C(=O)OCc2ccc(O)cc2)c1 the results were NR2E3 ag-1 5.1, NR2E3 ag-2 3.1, PP1 counter -2.5 and PP5 inh -0.9.
For Cc1nc2ccc(NS(=O)(=O)c3ccc(F)c(F)c3)cc2s1 the results were NR2E3 ag-1 64.7, NR2E3 ag-2 2.9, PP1 counter -0.1, PP5 inh 0.4, NR2E3 ag confirm 59.1 and GAL4-VP16 luc 45.7.
CCN(CC)C(=O)C1CCN(S(=O)(=O)c2ccc3oc4ccccc4c3c2)CC1 was read as NR2E3 ag-1 76.8*, NR2E3 ag-2 -0.4, PP1 counter 9.6, PP5 inh 6.3, NR2E3 ag confirm 64.8 and GAL4-VP16 luc 58.4.
COc1ccc(S(=O)(=O)/N=C2\C=C(Nc3ccc(O)cc3)C(=O)c3ccccc32)cc1 was read as NR2E3 ag-1 114.0*, NR2E3 ag-2 -1.2, PP1 counter 2.9, PP5 inh 7.2, NR2E3 ag confirm 99.3* and GAL4-VP16 luc 99.6*.
CCOc1ccc(C2C3=C(Nc4nc(N)[nH]c(=O)c42)c2ccccc2C3=O)cc1 (centres undefined) was read as NR2E3 ag-1 -19.1, NR2E3 ag-2 -0.7, PP1 counter 1.9 and PP5 inh 0.6.
`Cn1c(=O)c(C#N)c(-c2ccc(F)cc2)c2cc(C(=O)c3cc(Cl)cc(Cl)c3O)cnc21` gave NR2E3 ag-1 93.8*, NR2E3 ag-2 -1.4, PP1 counter 13.1, PP5 inh 3.6, NR2E3 ag confirm 100.3* and GAL4-VP16 luc 94.2*.
`CC(C)C(Sc1nc(-c2ccccc2)cc(-c2ccccc2)c1C#N)C(=O)O` (centres undefined) gave NR2E3 ag-1 58.3, NR2E3 ag-2 4.5, PP1 counter 0.6, PP5 inh 2.1, NR2E3 ag confirm 63.2 and GAL4-VP16 luc 32.9.
`CCN(CC)CCC=C(c1cccs1)c1cccs1` gave NR2E3 ag-1 5.4.
CC[C@@]1(O)C(=O)OCc2c1cc1n(c2=O)Cc2cc3c(N)cccc3nc2-1 was read as NR2E3 ag-1 81.9*, NR2E3 ag-2 -6.8, PP1 counter 1.5, PP5 inh 1.1, NR2E3 ag confirm 87.6* and GAL4-VP16 luc 41.4.
For O=C(CN(c1ccccc1Cl)S(=O)(=O)c1ccccc1)N/N=C/c1ccccc1C(=O)O the results were NR2E3 ag-1 -2.4, NR2E3 ag-2 4.6, PP1 counter 0.8 and PP5 inh 0.2.
For NNc1nc(-c2ccccc2)nc(-c2ccccc2)c1Br the results were NR2E3 ag-1 -18.5, NR2E3 ag-2 0.0, PP1 counter 1.7 and PP5 inh 4.5.

Screening data deposited in PubChem by The Scripps Research Institute Molecular Screening Center.
